76 sequences from the array DNA melting data of Ke et al. (doi:10.1101/2024.01.08.574731) can be followed below.

Data set [1] in a line: melting temperature; fluorescence melt of hairpins on a sequencing array, two-state fit, raised by 9.35 °C to match UV melts. As to conditions: sodium 0.088 M. The essentials: (§1)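 Melting temperature and folding enthalpy were derived from bootstrapped two-state fits. The fitted temperatures were raised by 9.35 °C to agree with UV melts, and four replicates were combined by inverse variance. The underlying data were Cy3 fluorescence images of library hairpins, with annealed Cy3 and quencher oligos, on a sequenced MiSeq flow cell in 50 mM Na-HEPES pH 8.0, 25 mM NaCl, taken in 2.5 °C steps up to 60 °C, normalised to pre-quench Cy3 and to control constructs.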

Data set [2] in a line: folding enthalpy; higher = less favourable; fluorescence melt of hairpins on a sequencing array, two-state fit. As to conditions: sodium 0.088 M. The essentials:
as §1

GCGTCGCTACGC ((((....)))): the Tm in data set [1] was 55.2 °C. In addition, the folding enthalpy in data set [2] was -13.7 kcal/mol.
As to GCGTCGTACGC ((((...)))), the Tm in data set [1] stood at 65.6 °C. For the same sequence, in data set [2], the folding enthalpy was -18.3 kcal/mol.
For GCGTCTACGAAAGTACGC (((..(((....)))))), in data set [1], the Tm worked out at 47.6 °C. In addition, the folding enthalpy in data set [2] was -28.4 kcal/mol.
Taken in the same sequence, the figures for GCGTCTCGACGC ((((....)))) were 68.6 °C and -26.9 kcal/mol.
Take GCGTCTGACGC ((((...)))): in data set [1], the Tm came out at 56.7 °C. For the same sequence, the folding enthalpy in data set [2] is -24.1 kcal/mol.
For GCGTCTTCGAAAGAACGC (((..(((....)))))), the Tm in data set [1] was 46.6 °C. Moreover, the folding enthalpy in data set [2] was -26 kcal/mol.
Taken in the same sequence, the figures for GCGTGACCACGC ((((....)))) were 61.3 °C and -21.2 kcal/mol.
For the sequence GCGTGAGACGC ((((...)))), in data set [1], the Tm turned out to be 51 °C. For the same sequence, in data set [2], the folding enthalpy is -18.8 kcal/mol.
Turning to GCGTGAGGAAACCCACGC (((((.(....).))))), in data set [1], the Tm worked out at 57.7 °C. Besides, the folding enthalpy in data set [2] is -42.2 kcal/mol.
For GCGTGATGACGC ((((....)))) the same measures were 52.8 °C and -25.1 kcal/mol.
Taken in the same sequence, the figures for GCGTGCGAAAGCACCCGC ((((((....)))..))) were 43.7 °C and -10.1 kcal/mol.
For GCGTGCGAAAGCATCCGC ((((((....)))..))) the same measures were 47.6 °C and -17.3 kcal/mol.
In the case of GCGTGCGGAAACGCACAC (.(((((....))))).), the Tm in data set [1] was found to be 50.3 °C. For the same sequence, in data set [2], the folding enthalpy was -8.53 kcal/mol.
As to GCGTGCGGAAACGTACGC ((((.((....)).)))), the Tm in data set [1] worked out at 66.3 °C. Besides, the folding enthalpy in data set [2] was -31.7 kcal/mol.
In the case of GCGTGCGGAAACGTGCGC (((..((....))..))), in data set [1], the Tm is 59.6 °C. In addition, the folding enthalpy in data set [2] was -25.6 kcal/mol.
For GCGTGCGTACGC ((((....)))) the same measures were 64.8 °C and -13.7 kcal/mol.
On to GCGTGGCGAAAGCAAAGC ((.(.((....)).).)), for which the Tm in data set [1] stood at 52.1 °C. Also, in data set [2], the folding enthalpy was -17.4 kcal/mol.
For GCGTGGCGAAAGCAATGC ((.(.((....)).).)) the same measures were 52.8 °C and -19.6 kcal/mol.
As to GCGTGGCGAAAGCACCGC (((..((....))..))), in data set [1], the Tm came to 62.2 °C. Further, the folding enthalpy in data set [2] was -31.9 kcal/mol.
Taken in the same sequence, the figures for GCGTGGCGAAAGCCCGGC ((..(((....)))..)) were 57.8 °C and -14.9 kcal/mol.
For GCGTGGCGAAAGCGGCGC (((..((....))..))) the same measures were 67.7 °C and -40.4 kcal/mol.
Take GCGTGGCGAAAGCTAAGC ((.(.((....)).).)): the Tm in data set [1] came to 58.3 °C. Moreover, the folding enthalpy in data set [2] was -23.3 kcal/mol.
Consider GCGTGGCGACGC ((((....)))), for which, in data set [1], the Tm came out at 65.1 °C. Moreover, in data set [2], the folding enthalpy is -16.4 kcal/mol.
Taken in the same sequence, the figures for GCGTGGGGAAACCTGCGC (((..((....))..))) were 53.3 °C and -37 kcal/mol.
As for GCGTGTAGACGC ((((....)))), in data set [1], the Tm is 58.5 °C. In addition, the folding enthalpy in data set [2] was -21.4 kcal/mol.
As for GCGTGTCCACGC ((((....)))), the Tm in data set [1] was found to be 61.5 °C. The folding enthalpy in data set [2] was -32.9 kcal/mol.
For GCGTGTCGACGC ((((....)))) the same measures were 55.4 °C and -24.6 kcal/mol.
For GCGTGTGGAAACGCACGC (((((.(....).))))), the Tm in data set [1] was found to be 67.3 °C. The folding enthalpy in data set [2] was -34.5 kcal/mol.
Turning to GCGTGTGGAAACGCATGC ((.((.(....).)).)), in data set [1], the Tm was found to be 47.4 °C. Also, the folding enthalpy in data set [2] is -23.4 kcal/mol.
With GCGTTAATACGC ((((....)))), the Tm in data set [1] was found to be 51.1 °C. Besides, the folding enthalpy in data set [2] is -21.1 kcal/mol.
With GCGTTACACGC ((((...)))), the Tm in data set [1] stood at 58.1 °C. The folding enthalpy in data set [2] is -19.8 kcal/mol.
Regarding GCGTTAGCGAAAGCTCGC (((..(((....)))))), in data set [1], the Tm worked out at 44.2 °C. Besides, the folding enthalpy in data set [2] was -12.5 kcal/mol.
For GCGTTAGGAAACTAATGC ((.((((....)))).)) the same measures were 47.5 °C and -43.2 kcal/mol.
With GCGTTAGGAAACTGACGC ((((.((....)).)))), in data set [1], the Tm was found to be 53.6 °C. The folding enthalpy in data set [2] was -42.5 kcal/mol.
Regarding GCGTTATAACGC ((((....)))), the Tm in data set [1] is 55.5 °C. For the same sequence, in data set [2], the folding enthalpy was -30.4 kcal/mol.
Taken in the same sequence, the figures for GCGTTCCGAAAGGATCGC (((.(((....))).))) were 61.6 °C and -35.4 kcal/mol.
As for GCGTTCGAAAGAACCGC ((((((....))).))), the Tm in data set [1] worked out at 54.3 °C. Moreover, the folding enthalpy in data set [2] is -23.8 kcal/mol.
Take GCGTTCGCGAAAGCGCGC (((..(((....)))))): the Tm in data set [1] stood at 52.7 °C. In addition, the folding enthalpy in data set [2] was -19.3 kcal/mol.
With GCGTTCGGAAACGAGTGC ((..(((....)))..)), the Tm in data set [1] was 41.8 °C. The folding enthalpy in data set [2] was -25.7 kcal/mol.
Take GCGTTCGGACGC ((((....)))): in data set [1], the Tm stood at 53.5 °C. Moreover, the folding enthalpy in data set [2] was -25.4 kcal/mol.
GCGTTCTAACGC ((((....)))): the Tm in data set [1] is 58.5 °C. Also, in data set [2], the folding enthalpy was -25.8 kcal/mol.
GCGTTGATACGC ((((....)))): the Tm in data set [1] was found to be 53.1 °C. Besides, the folding enthalpy in data set [2] was -23.1 kcal/mol.
For GCGTTGCGAAAGCATAGC ((..(((....)))..)) the same measures were 58.4 °C and -26.5 kcal/mol.
Taken in the same sequence, the figures for GCGTTGGGAAACTGACGC ((((..(....)..)))) were 49.7 °C and -35.3 kcal/mol.
Taken in the same sequence, the figures for GCGTTGTCACGC ((((....)))) were 52.2 °C and -22.4 kcal/mol.
On to GCGTTTCAACGC ((((....)))), for which the Tm in data set [1] turned out to be 60.2 °C. In addition, the folding enthalpy in data set [2] is -27.6 kcal/mol.
Regarding GCGTTTCACGC ((((...)))), the Tm in data set [1] turned out to be 59.1 °C. In data set [2], the folding enthalpy is -34.8 kcal/mol.
For GCGTTTCCACGC ((((....)))) the same measures were 53.5 °C and -22.6 kcal/mol.
Taken in the same sequence, the figures for GCGTTTCGAAAGAACGC (((.(((....)))))) were 57.6 °C and -33.8 kcal/mol.
Taken in the same sequence, the figures for GCGTTTGCGAAAGCACGC (((..(((....)))))) were 55.2 °C and -22.6 kcal/mol.
In the case of GCGTTTGGAAACAAGCGC (((.(((....))).))), the Tm in data set [1] amounted to 54.6 °C. Also, the folding enthalpy in data set [2] was -45.6 kcal/mol.
For GCGTTTGGAAACGAACGC (((((.(....).))))) the same measures were 55.7 °C and -61.3 kcal/mol.
Take GCGTTTTAACGC ((((....)))): the Tm in data set [1] was found to be 57.7 °C. For the same sequence, the folding enthalpy in data set [2] was -26.5 kcal/mol.
Taken in the same sequence, the figures for GCTAAAGCGAAAGCTAGC (((..(((....)))))) were 47.3 °C and -21.4 kcal/mol.
Taken in the same sequence, the figures for GCTAACCCGAAAGGGAGC (((..(((....)))))) were 41.1 °C and -15.6 kcal/mol.
For GCTAACGAAAGTTATAGC ((((((....)))..))) the same measures were 36 °C and -24.2 kcal/mol.
With GCTAACGAAAGTTGTAGC ((((((....)))..))), the Tm in data set [1] came to 38.3 °C. The folding enthalpy in data set [2] was -20.6 kcal/mol.
GCTAACGAAAGTTTGAGC ((((((....)))..))): in data set [1], the Tm is 32.6 °C. Moreover, the folding enthalpy in data set [2] was -15.6 kcal/mol.
With GCTAACGAAAGTTTTAGC ((((((....)))..))), the Tm in data set [1] was determined as 33.6 °C. In addition, in data set [2], the folding enthalpy is -17.4 kcal/mol.
For GCTAACGCGAAAGCGAGC (((..(((....)))))) the same measures were 45.2 °C and -15.2 kcal/mol.
As to GCTAAGACGAAAGTCAGC (((..(((....)))))), the Tm in data set [1] came to 44.3 °C. Also, the folding enthalpy in data set [2] was -20.4 kcal/mol.
For GCTAAGCGAAAGCAAAGC (((..((....))..))) the same measures were 40.8 °C and -17.5 kcal/mol.
For GCTAAGCGAAAGCACAGC (((..((....))..))) the same measures were 42.7 °C and -21.7 kcal/mol.
Taken in the same sequence, the figures for GCTAAGCGAAAGCAGAGC (((..((....))..))) were 43.4 °C and -23.9 kcal/mol.
For GCTAAGCGAAAGCATAGC ((((.((....)).)))), the Tm in data set [1] turned out to be 54.8 °C. Moreover, the folding enthalpy in data set [2] is -27 kcal/mol.
For GCTAAGCGAAAGCTAAGC (((.(((....))).))) the same measures were 51.5 °C and -41.1 kcal/mol.
As for GCTAAGCGAAAGCTATGC ((..(((....)))..)), the Tm in data set [1] turned out to be 43.5 °C. The folding enthalpy in data set [2] is -20.4 kcal/mol.
For GCTAAGCGAAAGCTCCGC ((..(((....)))..)) the same measures were 26.9 °C and -10.6 kcal/mol.
For GCTAAGCGAAAGCTGAGC (((.(((....))).))) the same measures were 56.1 °C and -42.3 kcal/mol.
Taken in the same sequence, the figures for GCTAAGTCGAAAGACAGC (((..(((....)))))) were 41.2 °C and -20.2 kcal/mol.
For GCTAATACGAAAGTAAGC (((..(((....)))))), in data set [1], the Tm is 29.5 °C. The folding enthalpy in data set [2] was -14.1 kcal/mol.
On to GCTAATCCGAAAGGAAGC (((..(((....)))))), for which the Tm in data set [1] worked out at 33.1 °C. Moreover, the folding enthalpy in data set [2] was -16.5 kcal/mol.
For the sequence GCTAATCGAAAGATAAGC (((.(((....))).))), in data set [1], the Tm was found to be 42.8 °C. In data set [2], the folding enthalpy was -26.2 kcal/mol.
With GCTAATCGAAAGATGAGC (((.(((....))).))), the Tm in data set [1] was 47.8 °C. The folding enthalpy in data set [2] is -31.4 kcal/mol.
Taken in the same sequence, the figures for GCTACAGGAAACTGTAAC (.(((((....))))).) were 30.3 °C and -12.8 kcal/mol.
For GCTACAGGAAACTGTAGC (((((((....))))))) the same measures were 63.7 °C and -47.9 kcal/mol.
